Assay [1] addresses Apoptosis regulator Bcl-2 (Homo sapiens, UniProt P10415). As to the kind of experiment: Displacement of fluorescently-tagged BH3 peptide from Bcl-2 by chemiluminescent nitrogen detection method. The procedure, abridged: (§1)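 Solution-phase competition binding in HTS format. Inhibitors compete with a fluorescently tagged BH3 peptide for Bcl-2 or Bcl-xL. Library compounds were first screened at one fixed concentration. Hits exceeding three standard deviations above assay error were then run in a multi-point dilution series, and Ki values were derived from that series.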

Another assay concerns the target Bcl-2-like protein 1 (Homo sapiens, UniProt Q07817). The experiment in a line: Displacement of fluorescently-tagged BH3 peptide from Bcl-XL by chemiluminescent nitrogen detection method. In short, it runs like this:
as §1

A value given as a limit tells only on which side of the number the result lay.

Bcl-2-like protein 1, sequence (Q07817 whole entry): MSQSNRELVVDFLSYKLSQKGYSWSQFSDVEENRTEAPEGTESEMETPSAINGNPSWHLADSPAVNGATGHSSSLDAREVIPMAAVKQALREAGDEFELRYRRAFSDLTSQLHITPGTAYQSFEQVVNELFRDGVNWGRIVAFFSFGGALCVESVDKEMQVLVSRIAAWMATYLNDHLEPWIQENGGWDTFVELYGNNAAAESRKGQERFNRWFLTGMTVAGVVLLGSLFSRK
Apoptosis regulator Bcl-2, sequence (P10415 whole entry): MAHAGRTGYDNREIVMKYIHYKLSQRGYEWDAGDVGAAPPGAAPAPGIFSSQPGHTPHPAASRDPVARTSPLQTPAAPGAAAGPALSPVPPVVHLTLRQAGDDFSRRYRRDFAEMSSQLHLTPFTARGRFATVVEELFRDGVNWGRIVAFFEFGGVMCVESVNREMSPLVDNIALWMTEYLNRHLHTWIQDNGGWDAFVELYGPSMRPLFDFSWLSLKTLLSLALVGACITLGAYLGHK

`CN(C)CCNC(=O)[C@H]1[C@H](CO)[C@H]2Cn3c(cccc3=O)[C@@H]1N2c1nc(-c2ccc(Cl)cc2)c(-c2ccccc2)s1`: the Ki (usually the dissociation constant of the complex between target and ligand, obtained from inhibition or displacement) in assay [1] was 1.3 µM; on Bcl-2-like protein 1, 6.6 µM.
As to `O=C(NCCCN1CCCC1)[C@H]1[C@H](CO)[C@H]2Cn3c(cccc3=O)[C@@H]1N2c1nc(-c2ccc(Cl)cc2)c(-c2ccccc2)s1`, the Ki in assay [1] stood at 1.6 µM; at Bcl-2-like protein 1, 7.8 µM.
For `CN(C)CCNC(=O)[C@@H]1[C@@H](CO)[C@@H]2Cn3c(cccc3=O)[C@H]1N2c1nc(-c2ccc(Cl)cc2)c(-c2ccccc2)s1`, in that order: 2 µM and 5.7 µM.
Regarding `O=C(N[C@@H]1CCN(Cc2ccccc2)C1)[C@H]1[C@H](CO)[C@H]2Cn3c(cccc3=O)[C@H]2N1CC1CCCCC1`, the figures for the Ki (in assay [1]; on Bcl-2-like protein 1) were 7.8 µM and above 100 µM, respectively.
In the case of `O=C(N[C@H]1CCN(Cc2ccccc2)C1)[C@H]1[C@H](CO)[C@H]2Cn3c(cccc3=O)[C@H]2N1CC1CCCCC1`, the Ki in assay [1] is 4.1 µM; on Bcl-2-like protein 1 it was above 100 µM.
Regarding `O=C(NC1Cc2ccccc2C1)[C@H]1[C@H](CO)[C@H]2Cn3c(cccc3=O)[C@H]2N1CC1CCCCC1`, the Ki in assay [1] was 5.4 µM; on Bcl-2-like protein 1 it was above 100 µM.
As to `O=C(NCc1ccc(Oc2ccccc2)cc1)[C@H]1[C@H](CO)[C@H]2Cn3c(cccc3=O)[C@H]2N1CC1CCCCC1`, the Ki in assay [1] is 8.4 µM; at Bcl-2-like protein 1, above 100 µM.
`O=C(NCCCN1CCCC1)[C@@H]1[C@@H](CO)[C@@H]2Cn3c(cccc3=O)[C@H]1N2c1nc(-c2ccc(Cl)cc2)c(-c2ccccc2)s1`: the Ki was found to be 3 µM in assay [1] and 5.7 µM on Bcl-2-like protein 1.
As to `O=C([C@@H]1[C@@H](CO)[C@@H]2Cn3c(cccc3=O)[C@@H]2N1Cc1ccc(Oc2ccccc2)cc1)N1CCC(c2ccc(F)cc2)CC1`, the Ki in assay [1] is 6.8 µM; at Bcl-2-like protein 1, above 100 µM.
Consider `O=C(NCCN1CCCCC1)[C@@H]1[C@@H](CO)[C@@H]2Cn3c(cccc3=O)[C@H]1N2c1nc(-c2ccc(Cl)cc2)c(-c2ccccc2)s1`, for which the inhibition constant (Ki) is 2.5 µM in assay [1] and 6 µM on Bcl-2-like protein 1.
On to `COCCNC(=O)[C@@H]1[C@@H](CO)[C@@H]2Cn3c(cccc3=O)[C@H]1N2c1nc(-c2ccc(Cl)cc2)c(-c2ccccc2)s1`, for which the Ki in assay [1] was 4.3 µM; on Bcl-2-like protein 1, above 100 µM.
For `COCCNC(=O)[C@H]1[C@H](CO)[C@H]2Cn3c(cccc3=O)[C@@H]1N2c1nc(-c2ccc(Cl)cc2)c(-c2ccccc2)s1` the same measures were 14 µM and above 100 µM.
For `O=C([C@@H]1[C@@H](CO)[C@@H]2Cn3c(cccc3=O)[C@@H]2N1Cc1ccc(Cl)c(Cl)c1)N1CCC(Cc2ccccc2)CC1` the same measures were 1.2 µM and above 100 µM.
With `O=C([C@@H]1[C@@H](CO)[C@@H]2Cn3c(cccc3=O)[C@@H]2N1Cc1ccc(Oc2ccccc2)cc1)N1CCC(Cc2ccccc2)CC1`, the Ki in assay [1] is 5.2 µM; on Bcl-2-like protein 1, above 100 µM.
For `O=C(NCCN1CCCCC1)[C@H]1[C@H](CO)[C@H]2Cn3c(cccc3=O)[C@@H]1N2c1nc(-c2ccc(Cl)cc2)c(-c2ccccc2)s1`, in that order: 1.5 µM and 11 µM.
On to `O=C([C@@H]1[C@@H](CO)[C@@H]2Cn3c(cccc3=O)[C@@H]2N1Cc1ccc(Cl)c(Cl)c1)N1CCC(c2ccc(F)cc2)CC1`, for which the Ki is 2.2 µM in assay [1] and above 100 µM at Bcl-2-like protein 1.
